Assay results as given in ChEMBL document CHEMBL4689842, “EUbOPEN Chemogenomics Library wave 1” (2021).

Tested on: Fibroblast
Test: Multiplex assay against human fibroblast
Format: toxicity, cell-based
Procedure, shortened: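 Hoechst33342, BioTracker Green Microtubule Cytoskeleton Dye, MitoTracker Red and Annexin V Alexa Fluor 680 were added to live cells at seeding, and imaging on a CQ1 microscope at 37°C and 5% CO2 followed compound addition. Gating by CellPathfinder machine learning separated cells into Hoechst high-intensity objects or normal cells, then normal cells into healthy, pyknosed or fragmented nuclei, then pyknosed cells into mitotic or apoptotic. Per cents of healthy-nucleus cells are reported for the tubulin, mitochondrial-mass and membrane-permeability phenotypes.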

[1] = 12 h, 1 µM, compound concentration 1 uM, replicate 1
[2] = 12 h, 1 µM, compound concentration 1 uM, replicate 2
[3] = 12 h, 10 µM, compound concentration 10 uM, replicate 1
[4] = 12 h, 10 µM, compound concentration 10 uM, replicate 2
[5] = 24 h, 1 µM, compound concentration 1 uM, replicate 1
[6] = 24 h, 1 µM, compound concentration 1 uM, replicate 2
[7] = 24 h, 10 µM, compound concentration 10 uM, replicate 1
[8] = 24 h, 10 µM, compound concentration 10 uM, replicate 2

COc1ccc(-c2ccc3c(N4CCOCC4)nc(N4C[C@@H](C)O[C@@H](C)C4)nc3n2)cc1CO [Ku-0063794]
Population Apoptotic (%) [1]: 72% | Population Fragmented Nuclei (%) [1]: 30% | Population Healthy Nuclei (%) [1]: 52% | Population Hoechst High Intensity Objects (%) [1]: 16% | Population Membrane Permeable-Phenotype (%) [1]: 5% | Population Mitochondria Different-Phenotype (%) [1]: 1% | Population Mitotic Cells (%) [1]: 27% | Population Normal (%) [1]: 83% | Population Pyknosed Nuclei (%) [1]: 16% | Population Tubulin-Different-Phenotype (%) [1]: 3% | Total Cell Count [1]: 281 | Population Apoptotic (%) [2]: 33% | Population Fragmented Nuclei (%) [2]: 61% | Population Healthy Nuclei (%) [2]: 30% | Population Hoechst High Intensity Objects (%) [2]: 35% | Population Membrane Permeable-Phenotype (%) [2]: 17% | Population Mitochondria Different-Phenotype (%) [2]: 13% | Population Mitotic Cells (%) [2]: 66% | Population Normal (%) [2]: 64% | Population Pyknosed Nuclei (%) [2]: 8% | Population Tubulin-Different-Phenotype (%) [2]: 17% | Total Cell Count [2]: 116 | Population Apoptotic (%) [3]: 77% | Population Fragmented Nuclei (%) [3]: 72% | Population Healthy Nuclei (%) [3]: 20% | Population Hoechst High Intensity Objects (%) [3]: 63% | Population Membrane Permeable-Phenotype (%) [3]: 14% | Population Mitochondria Different-Phenotype (%) [3]: 3% | Population Mitotic Cells (%) [3]: 22% | Population Normal (%) [3]: 36% | Population Pyknosed Nuclei (%) [3]: 6% | Population Tubulin-Different-Phenotype (%) [3]: 7% | Total Cell Count [3]: 736 | Population Apoptotic (%) [4]: 0% | Population Fragmented Nuclei (%) [4]: 82% | Population Healthy Nuclei (%) [4]: 17% | Population Hoechst High Intensity Objects (%) [4]: 66% | Population Membrane Permeable-Phenotype (%) [4]: 42% | Population Mitochondria Different-Phenotype (%) [4]: 42% | Population Mitotic Cells (%) [4]: 0% | Population Normal (%) [4]: 33% | Population Pyknosed Nuclei (%) [4]: 0% | Population Tubulin-Different-Phenotype (%) [4]: 28% | Total Cell Count [4]: 244 | Population Apoptotic (%) [5]: 67% | Population Fragmented Nuclei (%) [5]: 33% | Population Healthy Nuclei (%) [5]: 54% | Population Hoechst High Intensity Objects (%) [5]: 18% | Population Membrane Permeable-Phenotype (%) [5]: 7% | Population Mitochondria Different-Phenotype (%) [5]: 2% | Population Mitotic Cells (%) [5]: 32% | Population Normal (%) [5]: 81% | Population Pyknosed Nuclei (%) [5]: 11% | Population Tubulin-Different-Phenotype (%) [5]: 3% | Total Cell Count [5]: 290 | Population Apoptotic (%) [6]: 80% | Population Fragmented Nuclei (%) [6]: 65% | Population Healthy Nuclei (%) [6]: 28% | Population Hoechst High Intensity Objects (%) [6]: 25% | Population Membrane Permeable-Phenotype (%) [6]: 9% | Population Mitochondria Different-Phenotype (%) [6]: 13% | Population Mitotic Cells (%) [6]: 20% | Population Normal (%) [6]: 74% | Population Pyknosed Nuclei (%) [6]: 6% | Population Tubulin-Different-Phenotype (%) [6]: 13% | Total Cell Count [6]: 105 | Population Apoptotic (%) [7]: 59% | Population Fragmented Nuclei (%) [7]: 72% | Population Healthy Nuclei (%) [7]: 21% | Population Hoechst High Intensity Objects (%) [7]: 58% | Population Membrane Permeable-Phenotype (%) [7]: 10% | Population Mitochondria Different-Phenotype (%) [7]: 0% | Population Mitotic Cells (%) [7]: 40% | Population Normal (%) [7]: 41% | Population Pyknosed Nuclei (%) [7]: 6% | Population Tubulin-Different-Phenotype (%) [7]: 7% | Total Cell Count [7]: 790 | Population Apoptotic (%) [8]: 100% | Population Fragmented Nuclei (%) [8]: 78% | Population Healthy Nuclei (%) [8]: 20% | Population Hoechst High Intensity Objects (%) [8]: 70% | Population Membrane Permeable-Phenotype (%) [8]: 28% | Population Mitochondria Different-Phenotype (%) [8]: 21% | Population Mitotic Cells (%) [8]: 0% | Population Normal (%) [8]: 29% | Population Pyknosed Nuclei (%) [8]: 1% | Population Tubulin-Different-Phenotype (%) [8]: 21% | Total Cell Count [8]: 241

NC(=O)c1cccc(-c2cc(Nc3ccc(OC(F)(F)F)cc3)ncn2)c1
Population Apoptotic (%) [1]: 80% | Population Fragmented Nuclei (%) [1]: 30% | Population Healthy Nuclei (%) [1]: 53% | Population Hoechst High Intensity Objects (%) [1]: 10% | Population Membrane Permeable-Phenotype (%) [1]: 5% | Population Mitochondria Different-Phenotype (%) [1]: 6% | Population Mitotic Cells (%) [1]: 20% | Population Normal (%) [1]: 89% | Population Pyknosed Nuclei (%) [1]: 16% | Population Tubulin-Different-Phenotype (%) [1]: 5% | Total Cell Count [1]: 205 | Population Apoptotic (%) [2]: 20% | Population Fragmented Nuclei (%) [2]: 42% | Population Healthy Nuclei (%) [2]: 48% | Population Hoechst High Intensity Objects (%) [2]: 39% | Population Membrane Permeable-Phenotype (%) [2]: 11% | Population Mitochondria Different-Phenotype (%) [2]: 23% | Population Mitotic Cells (%) [2]: 80% | Population Normal (%) [2]: 60% | Population Pyknosed Nuclei (%) [2]: 9% | Population Tubulin-Different-Phenotype (%) [2]: 3% | Total Cell Count [2]: 89 | Population Apoptotic (%) [3]: 69% | Population Fragmented Nuclei (%) [3]: 20% | Population Healthy Nuclei (%) [3]: 61% | Population Hoechst High Intensity Objects (%) [3]: 7% | Population Membrane Permeable-Phenotype (%) [3]: 7% | Population Mitochondria Different-Phenotype (%) [3]: 3% | Population Mitotic Cells (%) [3]: 30% | Population Normal (%) [3]: 92% | Population Pyknosed Nuclei (%) [3]: 18% | Population Tubulin-Different-Phenotype (%) [3]: 6% | Total Cell Count [3]: 231 | Population Apoptotic (%) [4]: 60% | Population Fragmented Nuclei (%) [4]: 50% | Population Healthy Nuclei (%) [4]: 23% | Population Hoechst High Intensity Objects (%) [4]: 39% | Population Membrane Permeable-Phenotype (%) [4]: 0% | Population Mitochondria Different-Phenotype (%) [4]: 44% | Population Mitotic Cells (%) [4]: 40% | Population Normal (%) [4]: 60% | Population Pyknosed Nuclei (%) [4]: 26% | Population Tubulin-Different-Phenotype (%) [4]: 33% | Total Cell Count [4]: 63 | Population Apoptotic (%) [5]: 60% | Population Fragmented Nuclei (%) [5]: 26% | Population Healthy Nuclei (%) [5]: 59% | Population Hoechst High Intensity Objects (%) [5]: 12% | Population Membrane Permeable-Phenotype (%) [5]: 6% | Population Mitochondria Different-Phenotype (%) [5]: 7% | Population Mitotic Cells (%) [5]: 39% | Population Normal (%) [5]: 87% | Population Pyknosed Nuclei (%) [5]: 13% | Population Tubulin-Different-Phenotype (%) [5]: 11% | Total Cell Count [5]: 194 | Population Apoptotic (%) [6]: 50% | Population Fragmented Nuclei (%) [6]: 46% | Population Healthy Nuclei (%) [6]: 46% | Population Hoechst High Intensity Objects (%) [6]: 26% | Population Membrane Permeable-Phenotype (%) [6]: 12% | Population Mitochondria Different-Phenotype (%) [6]: 16% | Population Mitotic Cells (%) [6]: 50% | Population Normal (%) [6]: 73% | Population Pyknosed Nuclei (%) [6]: 6% | Population Tubulin-Different-Phenotype (%) [6]: 12% | Total Cell Count [6]: 90 | Population Apoptotic (%) [7]: 55% | Population Fragmented Nuclei (%) [7]: 26% | Population Healthy Nuclei (%) [7]: 53% | Population Hoechst High Intensity Objects (%) [7]: 5% | Population Membrane Permeable-Phenotype (%) [7]: 5% | Population Mitochondria Different-Phenotype (%) [7]: 5% | Population Mitotic Cells (%) [7]: 44% | Population Normal (%) [7]: 94% | Population Pyknosed Nuclei (%) [7]: 19% | Population Tubulin-Different-Phenotype (%) [7]: 11% | Total Cell Count [7]: 237 | Population Apoptotic (%) [8]: 40% | Population Fragmented Nuclei (%) [8]: 50% | Population Healthy Nuclei (%) [8]: 39% | Population Hoechst High Intensity Objects (%) [8]: 31% | Population Membrane Permeable-Phenotype (%) [8]: 21% | Population Mitochondria Different-Phenotype (%) [8]: 31% | Population Mitotic Cells (%) [8]: 60% | Population Normal (%) [8]: 68% | Population Pyknosed Nuclei (%) [8]: 10% | Population Tubulin-Different-Phenotype (%) [8]: 57% | Total Cell Count [8]: 70
